According to ChEMBL document CHEMBL1123739, “Relationships between DNA-binding kinetics and biological activity for the 9-aminoacridine-4-carboxamide class of antitumor agents” (J Med Chem, 1987):
Several values for one entry are separate records, joined by “and”; a condition that tells them apart may be missing. Equal values may be shown once. Activity calls are given as the source filed them. The calls are words filed in the database; no cut-off is given here.

What was measured:
Calf thymus DNA [1] = assay: Ratio T2/T1 of DNA dissociation constant from calf thymus; type: functional; settings: Bos taurus
Outline: (§1)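 Stopped-flow SDS-sequestration assay. Sonicated calf thymus DNA (400 µM base pairs) and 20 µM drug in 0.1 SHE buffer (2 mM HEPES, 10 µM EDTA, 99.4 mM NaCl, pH 7.0) were mixed 1:1 with 20 mM SDS at 20 °C. Absorbance decay was deconvoluted into exponential time constants by curve stripping. At least six runs were averaged; ratios were taken between time constants.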

Calf thymus DNA [2] = assay: Ratio T3/T2 of DNA dissociation constant from calf thymus; type: functional; settings: Bos taurus; outline: as §1
Calf thymus DNA [3] = assay: Logarithm of association constant for binding to DNA by ethidium displacement; type: nucleic-acid assay; settings: Bos taurus
Calf thymus DNA [4] = assay: Ratio T4/T3 of DNA dissociation constant from calf thymus; type: functional; settings: Bos taurus; outline: as §1
Calf thymus DNA [5] = assay: DNA dissociation constant from calf thymus; type: functional; settings: Bos taurus; outline: as §1
Calf thymus DNA [6] = assay: DNA dissociation constant was determined from calf thymus; type: functional; settings: Bos taurus; outline: as §1
P388 [7] = assay: Percentage increase in life span treated animals over those of controls injected with P388 leukemia cells; NA means no activity (ILS <20%) at all dose levels; type: functional; settings: Mus musculus
Nucleic Acid = assay: Difference between log K of (AT) and log K of (GC) DNA binding; type: nucleic-acid assay
P388 [8] = assay: Percentage increase in life span treated animals over those of controls injected with P388 leukemia cells; type: functional, Mus musculus
Calf thymus DNA [9] = assay: Ratio of DNA dissociation constant from calf thymus; type: functional; settings: Bos taurus; outline: as §1
P388 [10] = assay: Compound administered intraperitoneally was evaluated for optimal dose (OD) given per day after inoculation of 10e 6 P388 leukemia cells for highest nontoxic dose; type: functional, Mus musculus
Calf thymus DNA [11] = assay: Ratio T2/T1 of DNA dissociation constant of poly(dG-dC) from calf thymus; type: functional; settings: Bos taurus
Calf thymus DNA [12] = assay: Ratio T3/T2 of DNA dissociation constant of poly(dG-dC) from calf thymus; type: functional; settings: Bos taurus
Calf thymus DNA [13] = assay: Dissociation constant of poly(dG-dC)DNA binding in calf thymus; type: functional; settings: Bos taurus
Calf thymus DNA [14] = assay: Dissociation constant of poly(dG-dC)DNA in calf thymus; type: functional; settings: Bos taurus
L1210 = assay: Evaluated for concentration which when added to cultures of L1210 leukemia cells for a period of 70 hr reduces cell numbers of 50% of control cultures; type: functional, cell-based; settings: Mus musculus, L1210, 70 h
P388 [15] = assay: Percentage increase in life span treated animals over those of controls injected with P388 leukemia cells; NA means no activity (ILS<20%) at all dose levels; type: functional; settings: Mus musculus
P388 [16] = assay: Percentage increase in life span treated animals over those of controls injected with P388 leukemia cells; Na means no activity (ILS<20%) at all dose levels; type: functional; settings: Mus musculus
[17] = test system: L1210 (mouse leukemia cells); assay: Ability to inhibit growth of mouse leukemia L1210 cells
P388 [18] = assay: Percentage increase in life span treated animals over those of controls injected with P388 leukemia cells;NA means no activity (ILS<20%) at all dose levels; type: functional; settings: Mus musculus

COc1ccc2nc3c(C(=O)NCCN(C)C)cccc3c(N)c2c1
Ratio (Calf thymus DNA [1]): 2.8 | Ratio (Calf thymus DNA [2]): 2.6 | Log K (Calf thymus DNA [3]): 7.64 and 7.66 | Ratio (Calf thymus DNA [4]): 5.2 | Time constant T1 (Calf thymus DNA [5]): 9 ms | Time constant T3 (Calf thymus DNA [5]): 64 ms | Time constant T4 (Calf thymus DNA [5]): 330 ms | Time constant T2 (Calf thymus DNA [6]): 25 ms | ILS (P388 [7]): inactive | Log K delta (Nucleic Acid): 0.02

COc1cccc2nc3c(C(=O)NCCN(C)C)cccc3c(N)c12
Ratio (Calf thymus DNA [1]): 5 | Ratio (Calf thymus DNA [2]): 5.6 | Log K (Calf thymus DNA [3]): 7.68 and 7.55 | Time constant T1 (Calf thymus DNA [5]): 6 ms | Time constant T3 (Calf thymus DNA [5]): 168 ms | Time constant T2 (Calf thymus DNA [6]): 30 ms | ILS (P388 [7]): inactive | Log K delta (Nucleic Acid): -0.18

CN(C)CCNC(=O)c1cccc2c(N)c3ccccc3nc12
ILS (P388 [8]): 98

Nc1c2ccccc2nc2c(C(=O)NCCNCCO)cccc12
Ratio (Calf thymus DNA [9]): 3.4 and 2.9 and 4.4 | Log K (Calf thymus DNA [3]): 7.34 and 7.73 | Time constant T1 (Calf thymus DNA [5]): 5 ms | Time constant T3 (Calf thymus DNA [5]): 49 ms | Time constant T4 (Calf thymus DNA [5]): 214 ms | Time constant T2 (Calf thymus DNA [6]): 17 ms | ILS (P388 [8]): 73 | OD (P388 [10]): 20 mg/kg | Log K delta (Nucleic Acid): 0.39

CN(C)CCCCNC(=O)c1cccc2c(N)c3ccccc3nc12
Ratio (Calf thymus DNA [11]): 6.5 | Ratio (Calf thymus DNA [1]): 4 | Ratio (Calf thymus DNA [12]): 3.3 | Ratio (Calf thymus DNA [2]): 3.3 | Log K (Calf thymus DNA [3]): 7.49 and 7.43 | Time constant T1 (Calf thymus DNA [13]): 4 ms | Time constant T1 (Calf thymus DNA [5]): 4 ms | Time constant T3 (Calf thymus DNA [5]): 52 ms | Time constant T2 (Calf thymus DNA [14]): 26 ms | Time constant T3 (Calf thymus DNA [14]): 86 ms | Time constant T2 (Calf thymus DNA [6]): 16 ms | IC50 (L1210): 0.43 µM | Log K delta (Nucleic Acid): -0.06

Nc1c2ccccc2nc2ccccc12 [AMINACRINE]
Ratio (Calf thymus DNA [1]): 6.3 | Log K (Calf thymus DNA [3]): 6.08 and 6.11 | Time constant T1 (Calf thymus DNA [5]): 2.5 ms | Time constant T2 (Calf thymus DNA [6]): 15 ms | IC50 (L1210): 2.6 µM | OD (P388 [10]): 20 mg/kg | Log K delta (Nucleic Acid): 0.07

CN(C)CCCNC(=O)c1cccc2c(N)c3ccccc3nc12
Ratio (Calf thymus DNA [1]): 3.8 | Ratio (Calf thymus DNA [2]): 2.9 | Log K (Calf thymus DNA [3]): 7.51 and 7.6 | Time constant T1 (Calf thymus DNA [5]): 4 ms | Time constant T3 (Calf thymus DNA [5]): 44 ms | Time constant T2 (Calf thymus DNA [6]): 15 ms | ILS (P388 [15]): inactive | OD (P388 [10]): 50 mg/kg | Log K delta (Nucleic Acid): 0.09

CN(C)CCNS(=O)(=O)c1cccc2c(N)c3ccccc3nc12
Ratio (Calf thymus DNA [1]): 4.2 | Time constant T1 (Calf thymus DNA [5]): 5 ms | Time constant T2 (Calf thymus DNA [6]): 21 ms | ILS (P388 [16]): inactive | OD (P388 [10]): 65 mg/kg | IC50 [17]: 13 µM

CCN(CC)CCNC(=O)c1cccc2c(N)c3ccccc3nc12
Ratio (Calf thymus DNA [1]): 4.3 | Ratio (Calf thymus DNA [2]): 3.9 | Log K (Calf thymus DNA [3]): 7.26 and 7.59 | Ratio (Calf thymus DNA [4]): 5.5 | Time constant T1 (Calf thymus DNA [5]): 3 ms | Time constant T3 (Calf thymus DNA [5]): 51 ms | Time constant T4 (Calf thymus DNA [5]): 280 ms | Time constant T2 (Calf thymus DNA [6]): 13 ms | ILS (P388 [8]): 70 | OD (P388 [10]): 5.9 mg/kg | Log K delta (Nucleic Acid): 0.33

CN(C)CCNC(=O)c1ccc2nc3ccccc3c(N)c2c1
Ratio (Calf thymus DNA [1]): 2.7 | Ratio (Calf thymus DNA [2]): 3.37 | Log K (Calf thymus DNA [3]): 7.08 and 7.55 | Time constant T1 (Calf thymus DNA [5]): 10 ms | Time constant T3 (Calf thymus DNA [5]): 90 ms | Time constant T2 (Calf thymus DNA [6]): 27 ms | ILS (P388 [15]): inactive | OD (P388 [10]): 12.5 mg/kg | Log K delta (Nucleic Acid): 0.47

CN(C)CCN(C)C(=O)c1cccc2c(N)c3ccccc3nc12
Ratio (Calf thymus DNA [1]): 5.5 | Log K (Calf thymus DNA [3]): 6.37 | Time constant T1 (Calf thymus DNA [5]): 2 ms | Time constant T2 (Calf thymus DNA [6]): 11 ms | IC50 (L1210): 5.3 µM | ILS (P388 [7]): inactive | OD (P388 [10]): 30 mg/kg | Log K delta (Nucleic Acid): 0

CN(C)CCCCCNC(=O)c1cccc2c(N)c3ccccc3nc12
Ratio (Calf thymus DNA [1]): 4 | Ratio (Calf thymus DNA [2]): 3.6 | Log K (Calf thymus DNA [3]): 7.45 | Time constant T1 (Calf thymus DNA [5]): 4 ms | Time constant T3 (Calf thymus DNA [5]): 58 ms | Time constant T2 (Calf thymus DNA [6]): 16 ms | Log K delta (Nucleic Acid): 0

COc1cccc2c(N)c3cccc(C(=O)NCCN(C)C)c3nc12
Ratio (Calf thymus DNA [1]): 4.1 | Ratio (Calf thymus DNA [2]): 4.3 | Log K (Calf thymus DNA [3]): 7.62 and 7.83 | Ratio (Calf thymus DNA [4]): 3.6 | Time constant T1 (Calf thymus DNA [5]): 17 ms | Time constant T3 (Calf thymus DNA [5]): 299 ms | Time constant T4 (Calf thymus DNA [5]): 1080 ms | Time constant T2 (Calf thymus DNA [6]): 69 ms | ILS (P388 [8]): 81 | Log K delta (Nucleic Acid): 0.21

CN(C)CCCCCCNC(=O)c1cccc2c(N)c3ccccc3nc12
Ratio (Calf thymus DNA [1]): 4.8 | Ratio (Calf thymus DNA [2]): 4.2 | Log K (Calf thymus DNA [3]): 7.41 and 7.4 | Time constant T1 (Calf thymus DNA [5]): 4 ms | Time constant T3 (Calf thymus DNA [5]): 80 ms | Time constant T2 (Calf thymus DNA [6]): 19 ms | Log K delta (Nucleic Acid): -0.01

COc1ccc2c(N)c3cccc(C(=O)NCCN(C)C)c3nc2c1
Ratio (Calf thymus DNA [1]): 3.2 | Ratio (Calf thymus DNA [2]): 3.3 | Log K (Calf thymus DNA [3]): 7.33 and 7.71 | Ratio (Calf thymus DNA [4]): 3.7 | Time constant T1 (Calf thymus DNA [5]): 26 ms | Time constant T3 (Calf thymus DNA [5]): 271 ms | Time constant T4 (Calf thymus DNA [5]): 1000 ms | Time constant T2 (Calf thymus DNA [6]): 83 ms | ILS (P388 [7]): inactive | Log K delta (Nucleic Acid): 0.38

COc1ccc2c(N)c3ccccc3nc2c1C(=O)NCCN(C)C
Ratio (Calf thymus DNA [1]): 2.9 | Ratio (Calf thymus DNA [2]): 4.4 | Log K (Calf thymus DNA [3]): 7.21 and 7.12 | Time constant T1 (Calf thymus DNA [5]): 7 ms | Time constant T3 (Calf thymus DNA [5]): 87 ms | Time constant T2 (Calf thymus DNA [6]): 20 ms | ILS (P388 [7]): inactive | Log K delta (Nucleic Acid): -0.09

COc1ccc(C(=O)NCCN(C)C)c2nc3ccccc3c(N)c12
Ratio (Calf thymus DNA [1]): 4.6 | Ratio (Calf thymus DNA [2]): 3.5 | Log K (Calf thymus DNA [3]): 7.31 and 7.52 | Ratio (Calf thymus DNA [4]): 6.4 | Time constant T1 (Calf thymus DNA [5]): 22 ms | Time constant T3 (Calf thymus DNA [5]): 355 ms | Time constant T4 (Calf thymus DNA [5]): 2270 ms | Time constant T2 (Calf thymus DNA [6]): 102 ms | IC50 (L1210): 0.0006 µM | ILS (P388 [8]): 27 | Log K delta (Nucleic Acid): 0.21

COc1cc(C(=O)NCCN(C)C)c2nc3ccccc3c(N)c2c1
Ratio (Calf thymus DNA [1]): 4 | Ratio (Calf thymus DNA [2]): 3.9 | Ratio (Calf thymus DNA [4]): 6.6 | Time constant T1 (Calf thymus DNA [5]): 20 ms | Time constant T3 (Calf thymus DNA [5]): 311 ms | Time constant T4 (Calf thymus DNA [5]): 2050 ms | Time constant T2 (Calf thymus DNA [6]): 79 ms | ILS (P388 [8]): 72 | Log K delta (Nucleic Acid): 0.76

Nc1c2ccccc2nc2c(C(=O)NCCN3CCOCC3)cccc12
Ratio (Calf thymus DNA [1]): 10 | Ratio (Calf thymus DNA [2]): 3.3 | Log K (Calf thymus DNA [3]): 7.29 and 7.58 | Ratio (Calf thymus DNA [4]): 4.4 | Time constant T1 (Calf thymus DNA [5]): 4 ms | Time constant T3 (Calf thymus DNA [5]): 135 ms | Time constant T4 (Calf thymus DNA [5]): 590 ms | Time constant T2 (Calf thymus DNA [6]): 40 ms | ILS (P388 [18]): inactive | OD (P388 [10]): 30 mg/kg | Log K delta (Nucleic Acid): 0.29

CN(C)CCNC(=O)c1ccc2c(N)c3ccccc3nc2c1
Ratio (Calf thymus DNA [1]): 4.5 | Ratio (Calf thymus DNA [2]): 3.6 | Log K (Calf thymus DNA [3]): 7.18 and 7.66 | Time constant T1 (Calf thymus DNA [5]): 6 ms | Time constant T3 (Calf thymus DNA [5]): 98 ms | Time constant T2 (Calf thymus DNA [6]): 27 ms | ILS (P388 [15]): inactive | OD (P388 [10]): 250 mg/kg | Log K delta (Nucleic Acid): 0.48
